Reference: ChEMBL document CHEMBL2203272, “New fluorescent bile acids: synthesis, chemical characterization, and disastereoselective uptake by Caco-2 cells of 3-deoxy 3-NBD-amino deoxycholic and ursodeoxycholic acid” (Bioorg Med Chem, 2012)

How the values were obtained:
Caco-2 [1] = assay: Cellular uptake in human Caco2 cells at 10 uM at 4 degC by fluorescence assay; assay type: ADME, cell-based; details: caco-2, 10 µM, TDE = time-dependent effect
Method in brief: (§1)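 21-d polarised Caco-2 monolayers incubated with 10 μM in KRB (pH 7.4, 0.1% DMSO) at 37°C or 4°C. Sampled at 5, 10, 15, 30, 45, 60 and 90 min. Cells washed twice with ice-cold KRB and lysed in 1% Triton X-100. Lysate fluorescence read at ex 485/em 520 nm and normalised to BCA protein; mean ± SD, n = 3.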

Caco-2 [2] = assay: Cellular uptake in human Caco2 cells at 10 uM at 37 degC by fluorescence assay; assay type: ADME, cell-based; details: caco-2, 10 µM, TDE = time-dependent effect; method in brief: as §1
Huh-7 = assay: Cytotoxicity against human HuH7 cells assessed as cell viability at 1 to 100 uM up to 24 hrs by MTT assay; assay type: cell-based; details: huh-7, 24 h
Method in brief: (§2)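 HUH-7 and SKGT-4 cells exposed up to 100 μM for up to 24 h; viability by MTT assay.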

[3] = Cytotoxicity against human SKGT4 cells assessed as cell viability at 1 to 100 uM up to 24 hrs by MTT assay; assay type: cell-based; details: skgt4, 24 h; method in brief: as §2
Caco-2 [4] = assay: Cytotoxicity against human Caco2 cells assessed as cell viability at 1 to 100 uM up to 100 mins by MTT assay; assay type: cell-based; details: caco-2, 100 min
Method in brief: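 Caco-2 monolayers exposed to 1–100 μM for up to 100 min; viability by MTT assay.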

[5] = Stability of the compound in MeCN/phosphate buffer assessed as compound remaining at pH 7.4 measured for 24 hrs by HPLC analysis; assay type: physicochemical; details: pH 7.4, 24 h
Method in brief: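 Solution at 0.01 mg/ml (stock) in 2% MeCN/phosphate buffer pH 7.4, held at 37°C for 24 h and injected hourly. Analysed by C18 reversed-phase HPLC with MeCN/pH 2.5 phosphate buffer gradient, 1.0 ml/min, column 37°C, detection 346 nm; remaining compound followed by peak area.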

Caco-2 [6] = assay: Cellular uptake in human Caco2 cells at 10 uM at 4 to 37 degC after 90 mins by fluorescence assay; assay type: ADME, cell-based; details: caco-2, 1.5 h
Method in brief: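 Caco-2 grown 21 d on 24-well plates as polarised monolayers; compound at 10 μM in bicarbonated Krebs-Ringer buffer (HEPES, pH 7.4) with 0.1% DMSO, at 37°C or 4°C, sampled 5–90 min. Washed twice with ice-cold KRB, lysed in 1% Triton X-100, lysate fluorescence read at ex 485/em 520 nm, normalised to BCA protein. Active uptake = 37°C minus 4°C; mean ± SD, n = 3.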

Caco-2 [7] = assay: Cellular uptake in human Caco2 cells at 4 to 37 degC after 20 mins by fluorescence assay; assay type: ADME, cell-based; details: caco-2, 20 min
Method in brief: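 Uptake into 21-d Caco-2 monolayers over 20 min at 37°C and 4°C, in KRB pH 7.4 with 0.1% DMSO. Monolayers washed with ice-cold KRB and solubilised in 1% Triton X-100. Fluorescence read at ex 485/em 520 nm with BCA protein normalisation. Active part taken as the 37°C minus 4°C difference; n = 3.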

[8] = Cellular uptake in human Caco2 cells assessed as uptake rate at 1 to 100 uM at 4 to 37 degC after 20 mins by Eadie-Hofstee plot method; assay type: ADME, cell-based; details: Caco-2 cells
Method in brief: (§3)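 Caco-2 monolayers grown 21 d, exposed to 1–100 μM in bicarbonated Krebs-Ringer buffer (HEPES, pH 7.4, 0.1% DMSO) for 20 min at 37°C and 4°C. Washed twice with ice-cold KRB, lysed in 1% Triton X-100, fluorescence read at ex 485/em 520 nm and normalised to BCA protein. Active uptake = 37°C minus 4°C. Km/Vmax from Michaelis-Menten non-linear least squares fit, Eadie-Hofstee plot; n = 3.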

Caco-2 [9] = assay: Cellular uptake in human Caco2 cells assessed as uptake rate measured per mg of protein at 1 to 100 uM at 4 to 37 degC after 20 mins by Eadie-Hofstee plot method; assay type: ADME, cell-based; details: caco-2, 20 min; method in brief: as §3

Drug uptake (Caco-2 [1]) | Drug uptake (Caco-2 [2]) | Stability [5] | Km at 20 min, up to 100 µM [8] [µM] | Vmax (Caco-2 [9]) [nmol/min/mg] | SMILES | Activity (Huh-7) | Activity [3] | Activity (Caco-2 [4]) | Drug uptake (Caco-2 [6]) | Drug uptake (Caco-2 [7])
tde | tde | Stable | – | – | C[C@H](CCC(=O)O)[C@H]1CC[C@H]2[C@@H]3[C@@H](O)C[C@@H]4C[C@@H](Nc5ccc([N+](=O)[O-])c6nonc56)CC[C@]4(C)[C@H]3CC[C@]12C | Non-toxic | Non-toxic | Non-toxic | – | –
– | – | – | – | – | O=[N+]([O-])c1ccc(NC2CCCCC2)c2nonc12 | – | – | – | Active | Dose-dependent effect
tde | tde | – | 28.2 | 1.8 | C[C@H](CCC(=O)O)[C@H]1CC[C@H]2[C@@H]3CC[C@@H]4C[C@H](Nc5ccc([N+](=O)[O-])c6nonc56)CC[C@]4(C)[C@H]3C[C@H](O)[C@]12C | Non-toxic | Non-toxic | Non-toxic | – | Dose-dependent effect
